Source: ChEMBL document CHEMBL3785069, “Tumour-specific cytotoxicity and structure-activity relationships of novel 1-[3-(2-methoxyethylthio)propionyl]-3,5-bis(benzylidene)-4-piperidones” (Bioorg Med Chem, 2016)
pIC50: −log10 of the molar value.

Key:
[1] = system: HSC-4; experiment: Selectivity index, ratio of average CC50 for human HGF and HPLF cells to CC50 for human HSC4 cells; conditions: pooled result: one value given for 2 cell lines, strains, targets or settings
[2] = system: HSC-3; experiment: Selectivity index, ratio of average CC50 for human HGF and HPLF cells to CC50 for human HSC3 cells; conditions: pooled result: one value given for 2 cell lines, strains, targets or settings
[3] = Cytotoxicity against human HSC2 cells after 48 hrs by MTT assay; format: functional; conditions: HSC-2, 48 h
In short: (§1)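 Oral carcinoma (HSC-2, HSC-3, HSC-4) and nonmalignant HGF and HPLF cells incubated with graded compound concentrations at 37 °C for 48 h in DMEM plus 10% heat-inactivated FBS. Viability read by MTT. CC50 from duplicate runs, differing by under 10% at each concentration.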

[4] = system: HSC-2; experiment: Selectivity index, ratio of average CC50 for human HGF and HPLF cells to CC50 for human HSC2 cells; conditions: pooled result: one value given for 2 cell lines, strains, targets or settings
[5] = system: L1210; experiment: Cytotoxicity against mouse L1210 cells after 48 hrs by MTT assay; format: functional, cell-based; conditions: L1210, 48 h
In short: (§2)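 Leukemic cells exposed to a concentration series of each compound in RPMI 1640 medium at 37 °C, 72 h for Molt4/C8 and CEM, 48 h for L1210.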

[6] = Cytotoxicity against human HPLF cells after 48 hrs by MTT assay; format: cell-based
In short: as §1

[7] = Cytotoxicity against human HGF cells after 48 hrs by MTT assay; format: cell-based
In short: as §1

[8] = Cytotoxicity against human HSC3 cells after 48 hrs by MTT assay; format: functional; conditions: HSC-3, 48 h
In short: as §1

[9] = Cytotoxicity against human HSC4 cells after 48 hrs by MTT assay; format: functional; conditions: HSC-4, 48 h
In short: as §1

[10] = Cytotoxicity against human Molt4/C8 cells after 72 hrs by MTT assay; format: functional, cell-based; conditions: MOLT-4, 72 h
In short: as §2

[11] = system: CCRF-CEM; experiment: Cytotoxicity against human CEM cells after 72 hrs by MTT assay; format: functional, cell-based
In short: as §2

[12] = system: HSC-2; experiment: Induction of apoptosis in human HSC2 cells assessed as cell death after 24 hrs by Annexin-V-FITC/PI-based flow cytometric analysis; format: functional
In short: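 HSC-2 cells treated in RPMI for 24 h at 37 °C at 0.5, 1.0 and 2.0 µM. Early and late apoptotic fractions measured by flow cytometry after Annexin-V-FITC/propidium iodide staining.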

[13] = system: HSC-4; experiment: Potency index, ratio of CC50 for mephalan to CC50 for test compound against human HSC4 cells; format: functional
[14] = system: HSC-2; experiment: Induction of apoptosis in human HSC2 cells assessed as PARP1 cleavage after 24 hrs by SDS-PAGE method; format: functional, cell-based
In short: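 HSC-2 cells grown in 6-well plates for 24 h, then exposed to 0.1, 0.2, 0.3 and 0.4 µM for 24 h. Cells scraped into lysis buffer and run on 8% SDS-PAGE, then transferred to PVDF. Cleaved PARP (Asp214) detected with a human-specific antibody on X-ray film.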

[15] = system: HSC-3; experiment: Potency index, ratio of CC50 for mephalan to CC50 for test compound against human HSC3 cells; format: functional
[16] = system: HSC-2; experiment: Potency index, ratio of CC50 for mephalan to CC50 for test compound against human HSC2 cells; format: functional

| Structure (SMILES) | Selectivity Index [1] | Selectivity Index [2] | CC50 [3] | Selectivity Index [4] | pIC50 [5] | CC50 at 48 h [6] | CC50 at 48 h [7] | CC50 [8] | CC50 [9] | pIC50 [10] | pIC50 [11] | Activity [12] | Ratio [13] | Activity [14] | Ratio [15] | Ratio [16] |
| --- | --- | --- | --- | --- | --- | --- | --- | --- | --- | --- | --- | --- | --- | --- | --- | --- |
| COCC[S+]([O-])CCC(=O)N1C/C(=C\c2ccccc2)C(=O)/C(=C/c2ccccc2)C1 (configuration not stated) | 8.92 | 4.33 | 580 nM | 15.7 | 5.31 | 9100 nM | 9090 nM | 2100 nM | 1020 nM | 5.79 | 5.89 |  |  |  |  |  |
| COCC[S+]([O-])CCC(=O)N1C/C(=C\c2ccc(F)cc2)C(=O)/C(=C/c2ccc(F)cc2)C1 (configuration not stated) | 6.46 | 4.48 | 690 nM | 6.55 | 5.48 | 4210 nM | 4830 nM | 1010 nM | 700 nM | 5.89 | 6.08 |  |  |  |  |  |
| N[C@@H](Cc1ccc(N(CCCl)CCCl)cc1)C(=O)O [MELPHALAN] | 6.99 | 7.84 | 16700 nM | 4.65 | 5.23 | 77100 nM | 78000 nM | 9900 nM | 11100 nM | 5.46 | 5.76 |  |  |  |  |  |
| COCCSCCC(=O)N1C/C(=C\c2ccc([N+](=O)[O-])cc2)C(=O)/C(=C/c2ccc([N+](=O)[O-])cc2)C1 | 10.2 | 7.85 | 400 nM | 7.65 | 5.67 | 2590 nM | 3520 nM | 390 nM | 300 nM | 5.86 | 5.89 | Dose-dependent effect | 35 | Dose-dependent effect | 35 | 35 |
| COCCOCCC(=O)N1C/C(=C\c2ccccc2)C(=O)/C(=C/c2ccccc2)C1 | 7.41 | 6.85 | 1010 nM | 8.95 | 5.20 | 8840 nM | 9240 nM | 1320 nM | 1220 nM | 5.74 | 5.75 |  |  |  |  |  |
| COCCS(=O)(=O)CCC(=O)N1C/C(=C\c2ccccc2)C(=O)/C(=C/c2ccccc2)C1 | 6.93 | 7.57 | 1460 nM | 6.17 | 5.57 | 8430 nM | 9590 nM | 1190 nM | 1300 nM | 5.78 | 5.94 |  |  |  |  |  |
| COCC[S+](C)CCC(=O)N1C/C(=C\c2ccccc2)C(=O)/C(=C/c2ccccc2)C1.F[B-](F)(F)F (configuration not stated) | 6.02 | 5.72 | 1560 nM | 5.24 | 5.46 | 6250 nM | 10100 nM | 1430 nM | 1360 nM | 5.87 | 5.85 |  |  |  |  |  |
